Experimental findings from ChEMBL document CHEMBL1123529, “Analogues of substance P. Peptides containing D-amino acid residues in various positions of substance P and displaying agonist or receptor selective antagonist effects” (1986) are described below.

Where a SMILES comes first, the peptide text is derived from it. [ ]: non-standard residue; d: D form. The star is where a group is joined. Cbz = O=C(OCc1ccccc1)*

Assay [1] deals with Substance-P receptor (Cavia porcellus) (UniProt P30547). In words: In vitro percent agonist activity in guinea pig ileum. The assay is classed as functional, tissue-based. In short, it runs like this: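 Distal ileum from Dunkin-Hartley guinea pigs (300-350 g, either sex) in a 5-mL organ bath of Krebs solution at 37 °C, gassed with 95% O2/5% CO2. Dose-response curves were run on a 3-min cycle with 1-min agonist contact and washout. Agonist activity is expressed as a percentage of substance P.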

For assay [2], the target named is Metabotropic glutamate receptor 3 (Rattus norvegicus) (UniProt P31422). In words: Antagonistic activity against Glutamate receptor in spinal rat cord at concentration of 25 uM. The format is functional. Summed up:
(§1)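 Neonatal hemisectioned spinal cord from Wistar rats (Alderley Park strain, 2-7 days old), anaesthetised with intraperitoneal urethane (25% w/v, […]) and then decapitated. Cord superfused with oxygenated medium at 1 mL/min. Agonist (SP, SP(6-11), glutamate or carbachol) applied as 2-mL doses in the superfusate. Antagonist superfused for at least 15 min before agonists were retested. Read-out: % change in ventral root–cord DC potential response amplitude.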

The target of assay [3] is Substance-P receptor (Rattus norvegicus) (UniProt P14600). In words: Antagonistic activity against Substance P(6-11) receptor in rat spinal cord at concentration of 5 uM.
Assay [4] shares this target. Description: Antagonistic activity against Substance P receptor in rat spinal cord at concentration of 5 uM.
For assay [5], the target named is Substance-P receptor (Cavia porcellus) (UniProt P30547). Description: Antagonistic activity against Substance P(6-11) receptor in guinea pig ileum at concentration of 5 uM. The assay is classed as functional, tissue-based. In short, it runs like this:
(§2)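 Distal ileum from Dunkin-Hartley guinea pigs (300-350 g, both sexes) in a Krebs organ bath at 37 °C, gassed with 95% O2/5% CO2. Agonist (SP or SP(6-11)) dose-response curves run on a 3-min cycle with 1-min contact, with and without antagonist. Dose ratio = agonist EC50 with antagonist / EC50 alone. At least two preparations per compound; ratios below 2 taken as insignificant.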

Assay [6] concerns the target Metabotropic glutamate receptor 3 (Rattus norvegicus) (UniProt P31422). In words: Antagonistic activity against Glutamate receptor in rat spinal cord at concentration of 50 uM. The format is functional, tissue-based. Summed up: as §1
Assay [7] deals with Substance-P receptor (Rattus norvegicus) (UniProt P14600). Description: Antagonistic activity against Substance P(6-11) receptor in rat spinal cord at concentration of 25 uM.
For assay [8] the target is unchanged. Description: Antagonistic activity against Substance P receptor in rat spinal cord at concentration of 50 uM.
The target is the same in assay [9]. Description: Antagonistic activity against Substance P receptor in rat spinal cord at concentration of 25 uM.
The target in assay [10] is Metabotropic glutamate receptor 3 (Rattus norvegicus) (UniProt P31422). In words: Antagonistic activity against Glutamate receptor in spinal rat cord at concentration of 5 uM. The assay is classed as functional. Summed up: as §1
Assay [11] has as its target Substance-P receptor (Rattus norvegicus) (UniProt P14600). Description: Antagonistic activity against Substance P(6-11) receptor in rat spinal cord at concentration of 50 uM.
Assay [12] concerns the target Substance-P receptor (Cavia porcellus) (UniProt P30547). Description: Evaluated in vitro for percent agonist activity in guinea pig ileum (substance P receptor). The format is functional, tissue-based.
The target is the same in assay [13]. Description: Antagonistic activity against Substance P(6-11) receptor in guinea pig ileum at concentration of 50 uM. The format is functional, tissue-based. In short, it runs like this: as §2
For assay [14] the target is unchanged. Description: Antagonistic activity against Substance P receptor in guinea pig ileum at concentration of 50 uM. The format is functional, tissue-based. Summed up: as §2
The target of assay [15] is Metabotropic glutamate receptor 3 (Rattus norvegicus) (UniProt P31422). In words: Antagonistic activity against Glutamate receptor in rat spinal cord at concentration of 10 uM. The format is functional, tissue-based. Summed up: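 Cord superfused with oxygenated medium at 1 mL/min. Agonist (SP, SP(6-11), glutamate or carbachol) applied as 2-mL doses in the superfusate. Antagonist superfused for at least 15 min before agonists were retested. Read-out: % change in ventral root–cord DC potential response amplitude.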

Assay [16] deals with Substance-P receptor (Rattus norvegicus) (UniProt P14600). Description: Antagonistic activity against Substance P(6-11) receptor in rat spinal cord at concentration of 10 uM.
The target of assay [17] is Metabotropic glutamate receptor 3 (Rattus norvegicus) (UniProt P31422). Description: Antagonistic activity against Glutamate receptor in rat spinal cord at concentration of 25 uM. The format is functional, tissue-based. Summed up: as §1
Assay [18] addresses Substance-P receptor (Cavia porcellus) (UniProt P30547). In words: Antagonistic activity against Substance P(6-11) receptor in guinea pig ileum at concentration of 10 uM. The assay is classed as functional, tissue-based. In short, it runs like this:
as §2

Chain of Substance-P receptor (Rattus norvegicus) (P14600 whole entry, looked up): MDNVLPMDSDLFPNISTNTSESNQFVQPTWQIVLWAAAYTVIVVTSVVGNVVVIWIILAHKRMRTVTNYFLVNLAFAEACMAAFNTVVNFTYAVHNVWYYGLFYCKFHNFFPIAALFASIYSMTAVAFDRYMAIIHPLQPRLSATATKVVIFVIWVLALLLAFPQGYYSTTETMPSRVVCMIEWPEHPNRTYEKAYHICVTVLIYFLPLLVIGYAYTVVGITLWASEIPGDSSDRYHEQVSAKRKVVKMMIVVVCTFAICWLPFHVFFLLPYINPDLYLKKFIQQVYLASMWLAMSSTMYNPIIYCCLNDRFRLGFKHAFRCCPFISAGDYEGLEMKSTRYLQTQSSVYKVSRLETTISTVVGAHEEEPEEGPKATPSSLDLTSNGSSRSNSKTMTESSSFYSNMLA
Chain of Substance-P receptor (Cavia porcellus) (P30547 whole entry): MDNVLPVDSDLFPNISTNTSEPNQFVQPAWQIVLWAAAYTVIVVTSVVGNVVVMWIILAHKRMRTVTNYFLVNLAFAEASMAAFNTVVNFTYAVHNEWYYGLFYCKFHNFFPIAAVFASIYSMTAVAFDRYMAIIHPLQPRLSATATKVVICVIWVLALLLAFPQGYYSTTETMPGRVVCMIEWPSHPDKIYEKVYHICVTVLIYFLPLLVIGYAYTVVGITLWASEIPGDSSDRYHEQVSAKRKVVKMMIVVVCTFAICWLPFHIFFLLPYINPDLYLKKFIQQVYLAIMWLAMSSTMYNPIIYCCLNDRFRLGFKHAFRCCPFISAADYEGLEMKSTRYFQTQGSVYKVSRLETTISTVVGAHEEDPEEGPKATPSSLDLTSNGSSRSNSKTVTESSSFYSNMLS
Chain of Metabotropic glutamate receptor 3 (Rattus norvegicus) (P31422 23-879 limits assumed): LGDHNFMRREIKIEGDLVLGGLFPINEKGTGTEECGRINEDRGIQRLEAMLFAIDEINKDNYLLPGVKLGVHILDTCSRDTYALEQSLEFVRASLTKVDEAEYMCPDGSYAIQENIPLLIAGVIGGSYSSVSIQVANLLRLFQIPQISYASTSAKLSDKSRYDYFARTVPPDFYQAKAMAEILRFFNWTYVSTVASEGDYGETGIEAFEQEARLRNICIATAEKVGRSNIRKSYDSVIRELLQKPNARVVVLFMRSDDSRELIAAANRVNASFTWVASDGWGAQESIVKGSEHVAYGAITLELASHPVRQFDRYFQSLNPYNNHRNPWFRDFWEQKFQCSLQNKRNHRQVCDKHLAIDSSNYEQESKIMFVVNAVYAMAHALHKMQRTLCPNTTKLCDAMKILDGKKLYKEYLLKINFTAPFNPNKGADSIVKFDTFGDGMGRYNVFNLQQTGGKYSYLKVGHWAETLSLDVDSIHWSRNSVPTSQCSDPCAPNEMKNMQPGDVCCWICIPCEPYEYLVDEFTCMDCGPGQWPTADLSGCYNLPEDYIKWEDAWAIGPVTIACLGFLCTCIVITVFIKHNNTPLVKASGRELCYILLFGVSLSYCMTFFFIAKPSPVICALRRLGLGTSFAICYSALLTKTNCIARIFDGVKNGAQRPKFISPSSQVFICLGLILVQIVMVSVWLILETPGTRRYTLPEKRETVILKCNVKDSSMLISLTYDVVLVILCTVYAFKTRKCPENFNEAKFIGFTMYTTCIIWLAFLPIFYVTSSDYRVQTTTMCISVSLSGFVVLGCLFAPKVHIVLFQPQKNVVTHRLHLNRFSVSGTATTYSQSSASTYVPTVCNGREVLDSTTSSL

For the compound `COC(=O)[C@@H](CCSC)NC(=O)[C@H](CC(C)C)NC(=O)[C@@H](Cc1c[nH]c2ccccc12)NC(=O)[C@H](Cc1c[nH]c2ccccc12)NC(=O)[C@@H](Cc1c[nH]c2ccccc12)NC(=O)[C@H](CCC(N)=O)NC(=O)[C@H](CCC(N)=O)NC(=O)[C@@H]1CCCN1C(=O)[C@H](CCCCNC(=O)OCc1ccccc1)NC(=O)[C@@H]1CCCN1C(=O)[C@H](CCCN=C(N)N)NC(=O)OCc1ccccc1`, in [1], the SP was 0%.

`COC(=O)[C@@H](CCSC)NC(=O)[C@H](CC(C)C)NC(=O)[C@@H](Cc1c[nH]c2ccccc12)NC(=O)[C@H](Cc1c[nH]c2ccccc12)NC(=O)[C@@H](Cc1c[nH]c2ccccc12)NC(=O)[C@H](CCC(N)=O)NC(=O)[C@H](CCC(N)=O)NC(=O)[C@@H]1CCCN1C(=O)[C@H](CCCCN)NC(=O)[C@@H]1CCCN1C(=O)[C@@H](N)CCCN=C(N)N`: the Change in amplitude response in assay [2] is 29%; in assay [3], -42%; in [4] it was 32%; in assay [6] it was 27%; in assay [7], -87%; in [8], -19%. The values for the Change in amplitude response in assay [9], in assay [10] and in assay [11] were 21%, -3% and -87%, respectively. In assay [5], this compound returned an Activity of 8.1 dose ratio.

For `COC(=O)[C@H](CCSC)NC(=O)[C@@H](NC(=O)[C@H](NC(=O)[C@H](Cc1ccccc1)NC(=O)[C@H](Cc1ccccc1)NC(=O)[C@H](CCC(N)=O)NC(=O)[C@H](CCC(N)=O)NC(=O)[C@@H]1CCCN1C(=O)[C@H](CCCCNC(=O)OCc1ccccc1)NC(=O)[C@@H]1CCCN1C(=O)[C@H](CCCN=C(N)N)NC(=O)OCc1ccccc1)C(C)C)C(C)C`, in assay [12], the SP turned out to be 0%. Further, the results for the Change in amplitude response in assay [6], in [8] and in [11] were -36%, -30% and -22%, respectively. In addition, the Activity in assay [13] and in [14] was less than 2 dose ratio each time.

Regarding `COC(=O)[C@@H](CCSC)NC(=O)[C@H](CC(C)C)NC(=O)CNC(=O)[C@H](Cc1ccccc1)NC(=O)[C@H](Cc1ccccc1)NC(=O)[C@@H](NC(=O)[C@H](NC(=O)[C@@H]1CCCN1C(=O)[C@H](CCCCNC(=O)OCc1ccccc1)NC(=O)[C@@H]1CCCN1C(=O)[C@H](CCCN=C(N)N)NC(=O)OCc1ccccc1)C(C)C)C(C)C`, in [12], the SP came out at 0.001%. The Change in amplitude response in assay [6] was -17%; in assay [15] it was -5%; in [8], -13%; in [16], 31%; in assay [11], -21%.

As to `COC(=O)[C@@H](CCSC)NC(=O)[C@H](CC(C)C)NC(=O)CNC(=O)[C@@H](Cc1c[nH]c2ccccc12)NC(=O)[C@@H](Cc1c[nH]c2ccccc12)NC(=O)[C@H](CCC(N)=O)NC(=O)[C@H](CCC(N)=O)NC(=O)[C@@H]1CCCN1C(=O)[C@H](CCCCNC(=O)OCc1ccccc1)NC(=O)[C@@H]1CCCN1C(=O)[C@H](CCCN=C(N)N)NC(=O)OCc1ccccc1` (Cbz-RPK(Cbz)PQQ[dW][dW]GL[dM]-OMe), the Change in amplitude response was -13% in [17]; 11% in [6]; -77% in [7]; -3% in assay [15]; 8.3% in assay [8]; -33% in [16]. Moreover, in assay [11], the Change in amplitude response was -75%. The SP in assay [12] was 0%. This compound also came in with an Activity in assay [18] of 90 dose ratio.
